# According to ChEMBL document CHEMBL4732273, “In Silico Targeting of the Long Noncoding RNA MALAT1” (ACS Med Chem Lett, 2021):
# The source made the active and inactive calls. No cut-off for these calls is given here.
# Tests used:
# [1] = Binding affinity to biotinylated-MALAT1 RNA (unknown origin) at 200 uM measured after 140 secs by Surface plasmon resonance analysis; conditions: time 140.0 sec
# In short: (§1)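 The RNA was 3′-biotinylated by ligating pCp-biotin with T4 RNA ligase 1 after dephosphorylation, then immobilized on the SPR chip at 300 RU. Compounds were injected as 50 μL at 200 μM at a 20 μL/min flow rate, followed by 60 s of dissociation. Biotinylated tRNA was immobilized and run the same way as the negative-control surface.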
# tRNA = assay: Binding affinity to biotinylated-tRNA (unknown origin) at 200 uM measured after 120 secs by Surface plasmon resonance analysis; assay type: nucleic-acid assay; conditions: time 120.0 sec; in short: as §1
# [2] = Binding affinity to biotinylated-MALAT1 RNA (unknown origin) by Surface plasmon resonance analysis
# In short: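 Surface plasmon resonance on MALAT1 RNA that was 3′-biotinylated by pCp-biotin ligation with T4 RNA ligase 1 and immobilized at 300 RU. Compound was flowed at 20 μL/min with 60 s of dissociation. A biotinylated tRNA surface served as the negative control. The dissociation constant was derived from the SPR sensorgram analysis.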
Activity [1],Activity (tRNA),Kd [2],Compound
Active,inactive,–,CN1CCC(O)(Cn2cnc3ccc(F)cc3c2=O)CC1
Active,inactive,400 µM,NS(=O)(=O)c1ccc(CNC2CCC3(CCNCC3)CC2)cc1
Active,inactive,–,c1ccc2sc(C3CCCN(Cc4cc5n(n4)CCCNC5)C3)nc2c1 (stereo unspecified)
Active,–,–,O=C(c1cc(=O)[nH]c2cc(F)ccc12)N1CCCC(N2CCCC2)C1 (stereo unspecified)

# The remaining lines, values behind:
Compound,Activity [1],Activity (tRNA),Kd [2]
NCC1Cc2cccc(-c3cc4c(cc3C(N)=O)OCO4)c2O1 (stereo unspecified),Active,Active,–
Cc1ccc(NC(=O)NCC2CCCN(C3CCN(C)CC3)C2)cc1 (stereo unspecified),Active,Active,–
CCN1CCCC1CNC(=O)CCC1CCN(Cc2cc3ccccc3s2)CC1 (stereo unspecified),Active,Active,–
COc1ncccc1CN1CCN(c2ccc(C(N)=O)cc2)CC1,Active,Active,–
